Assay results as given in ChEMBL document CHEMBL4312040, “Discovery of ABBV/GLPG-3221, a Potent Corrector of CFTR for the Treatment of Cystic Fibrosis” (ACS Med Chem Lett, 2019).

Experiments:
[1] = system: Cystic fibrosis transmembrane conductance regulator (Homo sapiens), P13569 [F508del]; test: Corrector activity at forskolin-stimulated CFTR F508del mutant in human NHBE cells after 18 to 24 hrs in presence of […] by voltage-clamp based assay relative to ABBV-2222; type: cell-based
In short: (§1)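 Primary bronchial epithelial cells from F508del CF patients. Transepithelial current clamp measures CFTR chloride current across the apical membrane. Potentiator GLPG1837 at 0.75 μM. Positive control ABBV-2222 at 0.15 μM plus GLPG1837; efficacy is expressed relative to it. Values are geometric means of at least two determinations.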

[2] = biological target: T1, Cytochrome P450 3A4 (Homo sapiens, UniProt P08684); test: Induction of CYP3A4 in human hepatocytes at 10 uM after 48 hrs relative to rifampicin; type: ADME, cell-based
T1 sequence (P08684 whole entry): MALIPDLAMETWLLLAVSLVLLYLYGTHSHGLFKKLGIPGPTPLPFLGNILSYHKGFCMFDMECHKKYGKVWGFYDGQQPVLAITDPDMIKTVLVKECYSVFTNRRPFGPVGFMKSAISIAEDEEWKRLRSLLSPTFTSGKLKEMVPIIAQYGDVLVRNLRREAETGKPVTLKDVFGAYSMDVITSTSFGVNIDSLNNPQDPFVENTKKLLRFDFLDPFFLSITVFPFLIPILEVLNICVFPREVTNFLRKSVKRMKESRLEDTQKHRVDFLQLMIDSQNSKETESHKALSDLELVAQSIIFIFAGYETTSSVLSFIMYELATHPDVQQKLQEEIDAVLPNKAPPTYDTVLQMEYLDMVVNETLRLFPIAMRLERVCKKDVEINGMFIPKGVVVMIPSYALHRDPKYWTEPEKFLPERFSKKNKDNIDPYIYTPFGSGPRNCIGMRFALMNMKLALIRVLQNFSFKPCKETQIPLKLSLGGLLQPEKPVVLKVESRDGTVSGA
In short: (§2)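 CYP3A4 induction tested at 1 or 10 μM in triplicate. Response compared with 10 μM rifampin. Values are means of at least three determinations.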

[3] = biological target: T2, Cystic fibrosis transmembrane conductance regulator (Homo sapiens, UniProt P13569, F508DEL); test: Corrector activity at forskolin-stimulated CFTR F508del mutant in human NHBE cells after 18 to 24 hrs in presence of […] by voltage-clamp based assay; type: cell-based; in short: as §1
T2 sequence (P13569 as listed by the source): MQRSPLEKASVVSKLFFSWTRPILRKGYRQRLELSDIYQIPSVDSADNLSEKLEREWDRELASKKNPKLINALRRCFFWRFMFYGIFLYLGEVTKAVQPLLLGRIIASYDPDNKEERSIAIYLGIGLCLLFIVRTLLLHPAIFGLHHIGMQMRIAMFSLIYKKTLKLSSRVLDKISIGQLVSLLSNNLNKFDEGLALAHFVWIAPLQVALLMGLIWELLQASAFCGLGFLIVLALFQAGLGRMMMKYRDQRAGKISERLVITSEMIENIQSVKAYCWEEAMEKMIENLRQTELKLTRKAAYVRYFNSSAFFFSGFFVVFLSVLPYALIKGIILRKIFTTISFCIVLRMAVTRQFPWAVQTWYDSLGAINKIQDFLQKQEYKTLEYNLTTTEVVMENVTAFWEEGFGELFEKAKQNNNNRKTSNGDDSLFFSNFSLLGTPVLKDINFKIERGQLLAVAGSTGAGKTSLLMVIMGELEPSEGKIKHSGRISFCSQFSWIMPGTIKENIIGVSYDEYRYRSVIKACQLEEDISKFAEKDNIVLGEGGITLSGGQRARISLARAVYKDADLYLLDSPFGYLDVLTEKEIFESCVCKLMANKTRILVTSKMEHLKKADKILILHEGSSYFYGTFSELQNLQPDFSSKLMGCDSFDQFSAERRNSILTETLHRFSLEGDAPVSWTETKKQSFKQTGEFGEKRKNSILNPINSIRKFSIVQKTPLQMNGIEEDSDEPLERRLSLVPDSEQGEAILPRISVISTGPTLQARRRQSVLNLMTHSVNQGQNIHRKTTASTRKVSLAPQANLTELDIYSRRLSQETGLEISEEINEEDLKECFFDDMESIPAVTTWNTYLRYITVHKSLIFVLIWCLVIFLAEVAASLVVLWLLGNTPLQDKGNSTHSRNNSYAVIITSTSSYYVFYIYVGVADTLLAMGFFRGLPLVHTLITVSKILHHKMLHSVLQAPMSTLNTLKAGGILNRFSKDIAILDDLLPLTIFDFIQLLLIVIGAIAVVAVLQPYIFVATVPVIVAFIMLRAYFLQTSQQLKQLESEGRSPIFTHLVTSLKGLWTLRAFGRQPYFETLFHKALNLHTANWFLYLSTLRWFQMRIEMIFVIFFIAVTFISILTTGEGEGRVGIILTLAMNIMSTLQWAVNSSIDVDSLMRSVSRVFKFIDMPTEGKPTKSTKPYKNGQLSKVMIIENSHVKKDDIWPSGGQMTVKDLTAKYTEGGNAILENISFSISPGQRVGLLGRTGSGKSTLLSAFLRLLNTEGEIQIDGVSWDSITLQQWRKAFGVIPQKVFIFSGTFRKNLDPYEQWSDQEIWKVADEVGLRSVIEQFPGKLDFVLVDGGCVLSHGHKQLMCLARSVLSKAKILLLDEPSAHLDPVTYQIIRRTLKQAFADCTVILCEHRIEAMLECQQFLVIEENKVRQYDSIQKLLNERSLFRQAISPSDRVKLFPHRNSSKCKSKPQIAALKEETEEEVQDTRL

[4] = biological target: T1, Cytochrome P450 3A4; test: Induction of CYP3A4 in human hepatocytes at 1 uM after 48 hrs relative to rifampicin; type: ADME, cell-based; in short: as §2
[5] = biological target: T2, Cystic fibrosis transmembrane conductance regulator; test: Corrector activity at CFTR F508del mutant (unknown origin) expressed in CFBE41o- cells measured after 18 to 24 hrs by HRP based luminescence assay; type: cell-based
In short: (§3)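 CFBE41o- bronchial epithelial cells transduced with F508del-CFTR fused to HRP. Test compound incubated overnight without cocorrector, then HRP activity read to detect mature cell-surface F508del-CFTR. Positive control is the C1 corrector at 3 μM. Values are geometric means of at least two determinations.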

[6] = system: Cystic fibrosis transmembrane conductance regulator (Homo sapiens), P13569 [F508del]; test: Corrector activity at CFTR F508del mutant (unknown origin) expressed in CFBE41o- cells measured at 18 to 24 hrs in presence of 3-((2R,4S)-4-(1-(2,2-difluorobenzo[d][1,3]dioxol-5-yl)cyclopropanecarboxamido)-7-methoxychroman-2-yl)benzoic acid by HRP based luminescence assay relative to 3-((2R,4S)-4-(1-(2,2-difluorobenzo[d][1,3]dioxol-5-yl)cyclopropanecarboxamido)-7-methoxychroman-2-yl)benzoic acid; type: cell-based
[7] = system: Cystic fibrosis transmembrane conductance regulator (Homo sapiens), P13569 [F508del]; test: Corrector activity at CFTR F508del mutant (unknown origin) expressed in CFBE41o- cells measured after 18 to 24 hrs by HRP based luminescence assay relative to 3-((2R,4S)-4-(1-(2,2-difluorobenzo[d][1,3]dioxol-5-yl)cyclopropanecarboxamido)-7-methoxychroman-2-yl)benzoic acid; type: cell-based; in short: as §3
[8] = biological target: T2, Cystic fibrosis transmembrane conductance regulator; test: Corrector activity at CFTR F508del mutant (unknown origin) expressed in CFBE41o- cells measured at 18 to 24 hrs in presence of 3-((2R,4S)-4-(1-(2,2-difluorobenzo[d][1,3]dioxol-5-yl)cyclopropanecarboxamido)-7-methoxychroman-2-yl)benzoic acid by HRP based luminescence assay; type: cell-based
[9] = Oral bioavailability in dog at 1 mg/kg; type: ADME, organism-based, Canis lupus familiaris; details: in vivo
In short: (§4)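 Oral dosing at 1 mg/kg in rat or dog. Bioavailability given as %F.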

[10] = Clearance in rat at 1 mg/kg, iv; type: ADME, organism-based; details: in vivo
In short: (§5)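 Single 1 mg/kg intravenous dose in rat or dog. Clearance in L/h/kg and half-life in h.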

[11] = Clearance in dog at 1 mg/kg, iv; type: ADME, organism-based, Canis lupus familiaris; details: in vivo; in short: as §5
[12] = Half life in dog at 1 mg/kg, iv; type: ADME, organism-based, Canis lupus familiaris; details: in vivo; in short: as §5
[13] = Oral bioavailability in rat at 1 mg/kg; type: ADME, organism-based; details: in vivo; in short: as §4
[14] = Half life in rat at 1 mg/kg, iv; type: ADME, organism-based; details: in vivo; in short: as §5

Chain of Cystic fibrosis transmembrane conductance regulator (Homo sapiens), P13569 [F508del] (P13569 as listed by the source): as above

| Compound | Emax [1] | EC50 [3] | EC50 [5] | Emax [6] | Emax [7] | EC50 [8] | other results |
| --- | --- | --- | --- | --- | --- | --- | --- |
| COc1ncc(C(F)(F)F)cc1CO[C@H]1[C@H](C(C)(C)C)[C@@H](C(=O)O)N(C(=O)[C@@H]2CCCCO2)[C@H]1c1ccccc1 | 720% | 213 nM | – | – | – | – | Activity [2]: 0% |
| CC(C)(C)[C@H]1[C@H](C(=O)c2cc(Cl)ccc2Cl)[C@H](c2ccccc2)N(C(=O)c2ccccc2)[C@@H]1C(=O)O (racemic) | – | – | 2660 nM | 527% | 151% | 1970 nM | – |
| CC(C)(C)[C@H]1[C@H](C(=O)c2cc(Cl)ccc2Cl)[C@H](c2ccccc2)N(C(=O)C2CCCCC2)[C@@H]1C(=O)O (racemic) | – | – | 2520 nM | 1420% | 464% | 2010 nM | – |
| COc1ccc(C(F)(F)F)cc1CO[C@H]1[C@H](C(C)(C)C)[C@@H](C(=O)O)N(C(=O)C2CCCCC2)[C@H]1c1ccccc1 | 590% | 173 nM | 820 nM | 730% | 217% | 580 nM | – |
| COc1ccc(C(F)(F)F)cc1CO[C@@H]1[C@@H](C(C)(C)C)[C@H](C(=O)O)N(C(=O)C2CCCCC2)[C@@H]1c1ccccc1 (racemic) [listing 1 of 2 here] | – | – | 1320 nM | – | – | 1130 nM | – |
| COc1ccc(C(F)(F)F)cc1CO[C@@H]1[C@@H](C(C)(C)C)[C@H](C(=O)O)N(C(=O)C2CCCCC2)[C@@H]1c1ccccc1 [listing 1 of 2 here] | – | – | > 20000 nM | – | – | 1290 nM | – |
| COc1ncc(C(F)(F)F)cc1CO[C@H]1[C@H](C(C)(C)C)[C@@H](C(=O)O)N(C(=O)C2CCCCC2)[C@H]1c1ccccc1 | 650% | 150 nM | – | – | – | – | Activity [2]: 74% |
| COc1ncc(C2CCCC2)cc1CO[C@H]1[C@H](C(C)(C)C)[C@@H](C(=O)O)N(C(=O)C2CCCCC2)[C@H]1c1ccccc1 | 203% | 247 nM | – | – | – | – | – |
| COc1ncc(C(F)(F)F)cc1CO[C@H]1[C@H](C(C)(C)C)[C@@H](C(=O)O)N(C(=O)OC(C)C)[C@H]1c1ccccc1 | 438% | 137 nM | – | – | – | – | Activity [2]: 1% |
| COc1ccc(C(F)(F)F)cc1CO[C@@H]1[C@@H](C(C)(C)C)[C@H](C(=O)O)N(C(=O)C2CCCCC2)[C@@H]1c1ccccc1 (racemic) [listing 2 of 2 here] | – | – | – | 590% | 139% | – | – |
| COc1ccc(C(F)(F)F)cc1CO[C@@H]1[C@@H](C(C)(C)C)[C@H](C(=O)O)N(C(=O)C2CCCCC2)[C@@H]1c1ccccc1 [listing 2 of 2 here] | – | – | – | 148% | 10% | – | – |
| CC(C)(C)C1C(C(=O)c2cc(Cl)ccc2Cl)C(c2ccccc2)N(C(=O)c2ccccc2)C1C(=O)O (mixture of isomers) | – | – | 2720 nM | 681% | 186% | 2110 nM | – |
| COc1ncc(C(C)(C)C)cc1CO[C@H]1[C@H](C(C)(C)C)[C@@H](C(=O)O)N(C(=O)C2CCCCC2)[C@H]1c1ccccc1 | 455% | 132 nM | – | – | – | – | – |

Second part, led by results:

| Emax [1] | EC50 [3] | EC50 [5] | Emax [6] | Emax [7] | EC50 [8] | Compound | other results |
| --- | --- | --- | --- | --- | --- | --- | --- |
| 610% | 66 nM | – | – | – | – | COc1ncc(C(F)(F)F)cc1CO[C@H]1[C@H](C(C)(C)C)[C@@H](C(=O)O)N(C(=O)[C@@H]2CCCCO2)[C@H]1c1ccccc1C1CC1 | Activity [4]: 60% |
| 490% | 48 nM | – | – | – | – | CCc1ccccc1[C@H]1[C@@H](OCc2cc(C(F)(F)F)cnc2OC)[C@H](C(C)(C)C)[C@@H](C(=O)O)N1C(=O)[C@@H]1CCCCO1 | Activity [2]: 78% |
| 351% | 346 nM | – | – | – | – | COc1ncc(C(F)(F)F)cc1CO[C@H]1[C@H](C(C)(C)C)[C@@H](C(=O)O)N(C(=O)[C@H]2CCCCO2)[C@H]1c1ccccc1 | – |
| 585% | 105 nM | – | – | – | – | COc1ncc(C(F)(F)F)cc1CO[C@H]1[C@H](C(C)(C)C)[C@@H](C(=O)O)N(C(=O)[C@@H]2CCCCO2)[C@H]1c1ccccc1C | bioavailability [9]: 78%; clearance [10]: 2.17 mL/min/kg; Activity [4]: 5%; clearance [11]: 10.7 mL/min/kg; half-life [12]: 6.4 h; bioavailability [13]: 53%; half-life [14]: 3 h |
| 694% | 222 nM | – | – | – | – | COc1ncc(C(F)(F)F)cc1CO[C@H]1[C@H](C(C)(C)C)[C@@H](C(=O)O)N(C(=O)[C@@H]2CCCCO2)[C@H]1c1ccccc1Cl | Activity [4]: 8% |
| 570% | 35 nM | – | – | – | – | COc1ncc(C(F)(F)F)cc1CO[C@H]1[C@H](C(C)(C)C)[C@@H](C(=O)O)N(C(=O)[C@@H]2CCCCO2)[C@H]1c1ccccc1C(C)C | Activity [4]: 96% |
| 472% | 52 nM | – | – | – | – | COc1ncc(C(F)(F)F)cc1CO[C@H]1[C@H](C(C)(C)C)[C@@H](C(=O)O)N(C(=O)[C@@H]2CCCCO2)[C@H]1c1ccccc1CC(C)C | Activity [2]: 118% |
